Apaf-1 inh – blocks human Apaf-1 apoptosome activity. 330,000 tested, 0.71% active. O14727. reconstituted apoptosome caspase-3 activity, DEVD-Rh110 fluorescence. inhibition, % at 20 µM; active means inhibition of at least 40% at 20 µM;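 further: plate controls were DMSO wells for no effect and DEVD-CHO caspase inhibitor wells for full effect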
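Material: reconstituted apoptosome with Apaf-1, cytochrome c, caspase-9, procaspase-3, dATP; medium: pH 7.5 Hepes buffer with CHAPS, BSA, DTT; also added: cytochrome c and DEVD-Rh110 substrate; timing: 30 min plus 50 min, RT; signal: Rh110 fluorescence intensity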
GSTO1 counter – blocks human GSTO1 in RBBP9 counter-screen; P78417; inhibition, % at 5.96 µM; recombinant GSTO1, activity-based probe fluorescence polarization; 300,000 tested, 1.1% active;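 active means inhibition above the campaign mean inhibition plus 3 SD, cut at about 35% in these data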;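 further: 0% = GSTO1-1 with DMSO and 100% = wells lacking GSTO1-1 enzyme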
Target sequence (P78417 whole entry, looked up): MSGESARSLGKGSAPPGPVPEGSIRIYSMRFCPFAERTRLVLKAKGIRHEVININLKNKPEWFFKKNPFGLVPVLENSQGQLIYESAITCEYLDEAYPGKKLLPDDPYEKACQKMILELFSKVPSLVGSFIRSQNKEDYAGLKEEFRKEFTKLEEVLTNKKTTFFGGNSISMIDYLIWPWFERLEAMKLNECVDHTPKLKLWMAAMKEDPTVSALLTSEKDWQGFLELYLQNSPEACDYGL
TDP2 absorb – blocks human TDP2 phosphodiesterase activity; O95551; recombinant TDP2, T5PNP hydrolysis, p-nitrophenol absorbance 415 nm; inhibition, % at 12.8 µM; 370,000 tested, 0.34% active; AID 720702;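 active means inhibition above the mean of all tested compounds plus 3 SD, set per campaign, cut at about 25% in these data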;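 further: 0% = DMSO with enzyme and 100% = buffer with substrate but no TDP2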
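Evaluation: % inhibition relative to enzyme-containing and enzyme-free wells. Material: recombinant human TDP2. Benchmarks: enzyme-free and DMSO wells. Timing: enzyme reaction with compound for 2 h at 37 °C. Compound dosing: 12.8 µM only. Measured by: p-Nitrophenol epi absorbance. Reagent: T5PNP substrate at 5 mM, a TopII-DNA adduct mimic. Replication: single well per compound.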
PAD4 inh – blocks human protein arginine deiminase 4; Q9UM07; recombinant PAD4, RCA probe fluorescence polarization; inhibition, % at 6.36 µM; 330,000 tested, 0.41% active;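 active means percent inhibition above a cutoff equal to the mean of all tested compounds plus 3 SD, cut at about 15% in these data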;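 further: 0% = PAD4 with RCA probe and DMSO and 100% = probe without PAD4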
SUMO HTRF inh – blocks human SUMOylation mediated by UBC9; P63279; HTRF SUMOylation assay, SAE1/SAE2 + UBC9, in vitro; inhibition, % at 35 µM; 290,000 tested, 0.36% active; in the data active means inhibition above about 50%, passing the limit was not always enough; inconclusive means no clear call, values can overlap the other calls
Target sequence (P63279 whole entry, looked up): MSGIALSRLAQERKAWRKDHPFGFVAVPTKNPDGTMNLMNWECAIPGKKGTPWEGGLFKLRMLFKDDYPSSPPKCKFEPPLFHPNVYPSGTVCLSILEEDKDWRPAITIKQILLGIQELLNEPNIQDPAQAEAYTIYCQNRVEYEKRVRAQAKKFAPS
GASC-1 inh – inhibitors of human GASC-1 (JMJD2C) demethylase; Q9H3R0; GST-JMJD2C(1-420) H3K9me3 demethylation, DELFIA europium; inhibition, % at 2.35 µM; 330,000 tested, 0.069% active; AID 2099;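 active means more than half of a compound's replicate wells show inhibition beyond 50%, single wells judged on their own value; inconclusive means some, but no more than half, of replicates pass 50% inhibition; inactive means no replicate passes 50% inhibition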;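 further: signal counts dimethyl H3K9 product captured on neutravidin plate; 0% = median of DMSO wells and 100% = 0.3 times that DMSO median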
Target sequence (Q9H3R0 1-420 limits assumed): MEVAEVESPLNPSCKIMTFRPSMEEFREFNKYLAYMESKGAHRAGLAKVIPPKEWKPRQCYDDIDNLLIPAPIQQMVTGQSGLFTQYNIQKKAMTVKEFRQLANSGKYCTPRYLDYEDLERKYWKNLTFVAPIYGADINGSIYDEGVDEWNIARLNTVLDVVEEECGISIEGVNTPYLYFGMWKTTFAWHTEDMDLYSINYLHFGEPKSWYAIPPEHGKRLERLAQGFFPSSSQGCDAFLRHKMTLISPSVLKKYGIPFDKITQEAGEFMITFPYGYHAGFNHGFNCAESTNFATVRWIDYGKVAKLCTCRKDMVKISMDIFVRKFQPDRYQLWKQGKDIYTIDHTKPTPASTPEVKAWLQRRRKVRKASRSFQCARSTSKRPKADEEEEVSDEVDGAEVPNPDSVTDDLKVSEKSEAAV
GSTO1 inh conf – confirmation of human GSTO1 inhibitors; inhibition, % at 5.96 µM; recombinant GSTO1, probe fluorescence polarization; shares compounds with GSTO1 counter; 2,400 tested, 54% active;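 active means inhibition above the primary screen's cutoff, its mean inhibition plus 3 SD, cut at about 35% in these data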;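 further: loss of polarization as inhibitors block binding of rhodamine sulfonate ester activity probe; 0% = GSTO1 with DMSO and 100% = wells lacking GSTO1 enzyme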
PAD4 FP conf – PAD4 (human) inhibition, confirmed; AID 488796; recombinant PAD4, RCA probe fluorescence polarization; inhibition, % at 6.36 µM; shares compounds with PAD4 inh; 1,200 tested, 28% active;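 active means mean inhibition across replicates above the hit cutoff set by the earlier primary screen, cut at about 15% in these data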;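 further: inhibitors block active-site labeling by the probe so polarization falls; 0% = PAD4 with probe and DMSO and 100% = probe without PAD4 enzyme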
Apaf-1 inh conf – confirmation of Apaf-1 inhibitors; shares compounds with Apaf-1 inh; reconstituted apoptosome, caspase-3 DEVD-Rh110 fluorescence; inhibition, % at 20 µM; 1,800 tested, 25% active; AID 504614;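 active means mean inhibition of at least 40% at 20 µM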;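 further: plate controls were DMSO wells for no effect and DEVD-CHO caspase inhibitor control wells for full effect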
Rh110 interf inh – counter-screen for Apaf-1 inhibitors: fluorescence interference; activation (fluorescence interference), % at 20 µM; AID 504615; 1,800 tested, under 10 active; Rh110 fluorescence interference, quenched caspase reaction; shares compounds with Apaf-1 inh;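 active means signal rise of 40% or more at 20 µM, treated as a fluorescence artifact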
Fluor interf inh – Apaf-1 inhibitor counter-screen fluorescence artifact; shares compounds with Apaf-1 inh; fluorescence interference counterscreen, Apaf-1 assay format; IC50, µM; 460 tested, under 10 active; call rule not given here
TDP2 confirm – confirmation of human TDP2 inhibitors | shares compounds with TDP2 absorb | recombinant human TDP2, absorbance read-out | inhibition, % at 12.8 µM | 1,100 tested, 22% active; in the data active means inhibition above about 25%;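 further: 0% = vehicle with enzyme and 100% = no enzyme buffer only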
* hit, by the source's call; ? = inconclusive; . = not tested or not shown. Compounds with a hit are over-represented: about 1.6% of the library has one in this group of screens.

SMILES	Apaf-1 inh	GSTO1 counter	TDP2 absorb	PAD4 inh	SUMO HTRF inh	GASC-1 inh	GSTO1 inh conf	PAD4 FP conf	Apaf-1 inh conf	Rh110 interf inh	TDP2 confirm	others
Cn1[nH]c(CSc2ccc(Cl)cc2)cc1=O	18.0	59.4*	48.3*	38.2*	16.4	7.5	14.3	5.9	.	.	3.0
CC(=O)c1cc2cc(O)ccc2o1	-3.4	-0.8	-2.0	0.2	28.2	5.3	.	.	.	.	.
CCN1CCN(C2=C(NS(=O)(=O)c3ccc(Br)cc3)C(=O)c3ccccc3C2=O)CC1	88.2*	58.5*	28.2*	8.7	27.3	3.8	30.2	.	46.5*	1.4	22.9	Fluor interf inh=>100
CN1CCN(CCCNC(=O)c2ccc(/C=C3\Oc4ccccc4N(Cc4ccccc4F)C3=O)cc2)CC1	38.0	-11.8	-6.0	-4.3	33.8	-12.4	.	.	.	.	.
O=C(NN=c1c(=O)c2ccccc2c1=O)c1ccccc1	96.4*	77.3*	57.0*	44.1*	25.2	7.4	72.0*	44.9*	98.2*	0.7	78.0*	Fluor interf inh=>100
COc1ccc2ccc3c(c2c1)N=C[C@]1(O3)N(C)c2ccccc2C1(C)C	23.9	85.8*	41.2*	52.5*	88.6	5.4	4.1	5.5	.	.	0.2
CN(C)C=Nc1ccc(Cl)c(Cl)c1	0.8	1.6	15.0	0.3	43.4	4.3	.	.	.	.	.
Clc1ccc(-n2c(SCc3cccc4ccccc34)nnc2-c2cccnc2)cc1	.	.	2.0	.	.	.	.	.	.	.	.
Cc1sc2ncnc(N3CCC(C(=O)N(C)CC(=O)Nc4ccccc4Br)CC3)c2c1C	26.3	-3.2	5.7	3.2	3.6	-10.7	.	.	.	.	.
CCOC(=O)c1c(NC(=O)c2ccco2)n(C2CCCCC2)c2nc3ccccc3nc12	87.5*	61.9*	59.8*	15.2*	97.4	-4.1	85.5*	24.6*	35.9	1.3	60.2*
COC(=O)CCC(=O)OC1(C)C(=O)C=C2C=C(C3CC3)N(CCCCO)C=C2C1=O (stereo not drawn)	63.7*	46.0*	30.5*	1.8	8.1	-3.6	9.1	.	57.9*	2.2	13.3	Fluor interf inh=>100
COC(=O)[C@H]1C[C@@]2(N3CCCC3)c3ccccc3N[C@H]2N1S(C)(=O)=O	.	.	7.2	.	.	.	.	.	.	.	.
CC(=O)C1(C(=O)NC2CCCC2)CC(c2ccccn2)=NO1 (stereo not drawn)	.	.	2.2	.	.	.	.	.	.	.	.
O=C(O)c1ccc(NC2=C(n3nnc4ccccc43)C(=O)c3ccccc3C2=O)cc1	73.1*	53.1*	34.4*	17.4*	16.0	-9.7	60.9*	3.4	75.6*	3.8	41.1*	Fluor interf inh=>100
CCOC(=O)[C@]12CCCCC/C=C\1N(Cc1ccc(OC)cc1)C(=O)[C@H]2CC(=O)NCCc1ccccc1OC	.	.	8.8	.	.	.	.	.	.	.	.
CC(=O)N(C1=C(N)C(=O)c2ccccc2C1=O)c1ccccc1	67.4*	58.9*	29.4*	1.4	-6.5	2.2	26.5	.	81.3*	10.4	20.2	Fluor interf inh=>100
O=C(Cc1ccccc1)NC1CCCc2c1cnn2-c1ccc(F)cc1F (stereo not drawn)	.	.	2.5	.	.	.	.	.	.	.	.
CN(C)/C=N/NC(=O)c1ccccc1	6.8	-4.1	-10.2	-6.4	16.1	0.9	.	.	.	.	.
COc1ccc(Br)cc1/C=N/NC(=O)c1cc(Br)ccc1O	6.6	-14.8	.	3.7	7.2	6.0	.	.	.	.	.
CC1CCC(NC(=O)C2(C)CCC(=O)N2Cc2cccnc2)CC1 (stereo not drawn)	-0.5	4.0	0.3	-1.9	-3.8	9.7	.	.	.	.	.
CC(C)=CCC1=C(OCC(=O)O)C(=O)c2ccccc2C1=O	95.3*	89.0*	47.3*	27.6*	94.2	-12.9	84.8*	-1.1	88.2*	-8.3	66.6*	Fluor interf inh=>100
CCOC(=O)C1CCN(C2=C(NS(=O)(=O)c3ccc(Br)cc3)C(=O)c3ccccc3C2=O)CC1	68.0*	44.6*	29.6*	-5.1	50.3	3.4	13.6	.	33.1	-2.0	11.5
CCOC(=O)c1cnc(SC)nc1N	-8.5	1.4	5.2	-3.9	10.9	-2.5	.	.	.	.	.
CN(Cc1ccccc1)S(=O)(=O)c1cccc(C(=O)OCc2ccc(Oc3ccccc3)cc2)c1	.	.	6.4	.	.	.	.	.	.	.	.
CC(C)(C)c1ccc(S(=O)(=O)N2CCCC(C(=O)NCc3ccco3)C2)cc1 (stereo not drawn)	.	.	-5.1	.	.	.	.	.	.	.	.
SMILES	Apaf-1 inh	GSTO1 counter	TDP2 absorb	PAD4 inh	SUMO HTRF inh	GASC-1 inh	GSTO1 inh conf	PAD4 FP conf	Apaf-1 inh conf	Rh110 interf inh	TDP2 confirm	others
O=C1CCCC2=C1C1(O)C(=O)c3ccccc3C1(O)O2 (stereo not drawn)	92.1*	70.2*	52.6*	45.2*	30.6	3.8	67.6*	32.8*	71.9*	-1.5	58.7*	Fluor interf inh=>100
Cc1ccc(NC(=O)C2CCCN(c3nnc(-n4cccc4)s3)C2)c(C)c1 (stereo not drawn)	.	.	7.3	.	.	.	.	.	.	.	.
Cc1ccc(S(=O)(=O)/N=C2\C=C(Nc3cccc(C(=O)O)c3)C(=O)c3ccccc32)c(C)c1	90.2*	93.0*	61.9*	66.2*	?	2.5	91.5*	50.5*	85.3*	20.4	70.5*
Cc1[nH]n(-c2ccccc2)c(=O)c1C(c1ccc(O)c([N+](=O)[O-])c1)c1c(C)[nH]n(-c2ccccc2)c1=O	87.2*	59.1*	88.7*	57.4*	.	1.0	46.6*	.	.	.	9.3
CCN1CCN(C2=C(NS(=O)(=O)c3ccccc3)C(=O)c3ccccc3C2=O)CC1	82.5*	49.3*	28.0*	-12.4	13.5	-19.4	38.4*	.	41.8*	6.7	15.5	Fluor interf inh=>100
Brc1ccc(Cn2nnc(-c3ccc(N4CCOCC4)cc3)n2)cc1	.	.	-3.0	.	.	.	.	.	.	.	.
COc1cccc(C(c2c(C)[nH]n(-c3ccccc3)c2=O)c2c(C)[nH]n(-c3ccccc3)c2=O)c1OC	96.8*	63.7*	89.2*	72.3*	93.3	-3.1	31.0	2.7	30.5	6.3	32.2*

Bioassay records: PubChem BioAssay, several laboratories
